ABHD4 inh: inhibits mouse alpha/beta hydrolase domain 4; purified mABHD4, FP-Rh probe fluorescence polarization; inhibition, % at 8.92 µM; actives 0.54% (n = 370,000);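 active = inhibition exceeding the mean over every tested compound plus 3 SD, cut at about 30% in these data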;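 note: 0% = plate median of compound wells and 100% = S159A mutant with DMSO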
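Test system: mABHD4 protein; Read-out basis: % inhibition; Incubation: 45 min + 60 min at 25 °C; Repeats: single replicate; Technique: fluorescence polarization with parallel and perpendicular emission, 525/598 nm; Compound: 8.92 µM, single dose; Benchmarks: full inhibition S159A mutant plus DMSO, zero as sample-well median.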
SIAE primary: inhibitors of human sialic acid acetylesterase SIAE. Q9HAT2. SIAE FP-Rh probe binding, fluorescence polarization. inhibition, % at 9.66 µM. actives 0.69% (n = 370,000);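 active = inhibition above a cutoff: mean of compounds within the control limits plus 3 SD of those, cut at about 17% in these data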;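 note: 0% = plate median of compound wells and 100% = probe without SIAE protein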
Target sequence (Q9HAT2 whole entry, looked up): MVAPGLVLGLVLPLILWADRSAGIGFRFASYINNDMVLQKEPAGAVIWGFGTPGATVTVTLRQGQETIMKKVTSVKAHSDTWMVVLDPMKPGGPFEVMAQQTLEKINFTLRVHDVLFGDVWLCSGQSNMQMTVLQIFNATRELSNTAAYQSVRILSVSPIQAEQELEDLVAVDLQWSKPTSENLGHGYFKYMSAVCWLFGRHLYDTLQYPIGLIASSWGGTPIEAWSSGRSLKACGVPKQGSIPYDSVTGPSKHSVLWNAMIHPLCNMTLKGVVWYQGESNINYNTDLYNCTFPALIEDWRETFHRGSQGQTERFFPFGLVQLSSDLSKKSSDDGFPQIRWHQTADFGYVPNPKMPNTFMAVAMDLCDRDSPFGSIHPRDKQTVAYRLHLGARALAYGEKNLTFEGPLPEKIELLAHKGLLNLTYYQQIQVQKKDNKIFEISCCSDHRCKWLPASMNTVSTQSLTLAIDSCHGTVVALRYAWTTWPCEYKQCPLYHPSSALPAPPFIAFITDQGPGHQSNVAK
HTRA1 inh: blocks human HTRA1 serine peptidase. recombinant HTRA1, FP-rhodamine activity-based probe, fluorescence polarization. Q92743. actives 0.5% (n = 340,000). inhibition, % at 5.96 µM. AID 504803; in the data active = inhibition above about 36%;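 note: 0% = enzyme with DMSO and 100% = wells lacking enzyme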
TCR CD3 inh: inhibitors of human TCR-CD3 interaction; TAMRA-labeled TCR probe fluorescence, biochemical; inhibition, % at 9.4 µM; actives 0.37% (n = 360,000); AID 651800; in the data active = inhibition above about 19%;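 note: recombinant mutant TCR 2C K166C tagged with TAMRA read by polarization; 0% = receptor in buffer alone and 100% = receptor with positive control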
DAGLB inh: diacylglycerol lipase beta (human) inhibition. Q8NCG7. HEK293T DAGLB membrane lysate, EnzChek fluorogenic substrate. inhibition, % at 5.17 µM. actives 0.059% (n = 340,000). AID 504411; in the data active = inhibition above about 34%;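 note: 0% = enzyme with vehicle and 100% = wells lacking enzyme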
SIAE confirm: human SIAE inhibition, confirmation; shares compounds with SIAE primary; SIAE FP-Rh activity-based probe, fluorescence polarization; inhibition, % at 9.66 µM; actives 13% (n = 2,300); AID 1117263;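 active = mean inhibition of the replicates above the hit cutoff set in the primary screen, cut at about 17% in these data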;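 note: 0% = SIAE with DMSO and probe and 100% = probe without SIAE; inhibitors lower polarization as more probe stays unbound to SIAE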
* = called active by the depositor; . = no result given. Sampled rows, rich in hits. Any-hit rate of the full collection: about 1.5%.

SMILES | ABHD4 inh | SIAE primary | HTRA1 inh | TCR CD3 inh | DAGLB inh | SIAE confirm
CCC1Oc2ccccc2N(CC(=O)N2CCOCC2)C1=O (configuration not stated) | 1.1 | -4.8 | 1.4 | 6.8 | 0.3 | .
Nc1[nH]c(C(=O)c2ccccc2)c(-c2ccc3ccccc3c2)c1C(=O)NCc1cccc2ccccc12 | 9.2 | 4.0 | . | -4.1 | . | .
C[C@H](CO)N1C[C@H](C)[C@@H](CN(C)S(=O)(=O)c2cccs2)Oc2ccc(NC(=O)Nc3ccc4c(c3)OCO4)cc2C1=O | -1.4 | 13.8 | 10.5 | -4.0 | 0.7 | .
CCCCNC(=S)Nc1cccc(C(C)=O)c1 | 1.1 | 4.0 | 0.5 | -9.9 | 0.8 | .
O=C(CSc1n[nH]c(-c2cccnc2)n1)OC1CCCCC1 | -4.0 | 17.8* | -3.4 | -4.3 | -1.5 | -3.2
COc1ccc(Nc2ccccc2N)cc1 | 17.2 | -38.8 | -5.9 | -6.0 | -2.4 | .
Cc1ccc(Oc2cccc3c2S(=O)(=O)N([C@H](C)c2ccccc2)C[C@@H](COCc2ccccc2)O3)cc1 | -5.9 | -1.4 | . | 12.3 | . | .
CC(C)(C)OC(=O)/C=C/[C@@H](CCCCl)Sc1ccc(C(C)(C)C)cc1 | -4.5 | 5.4 | . | . | . | .
CCCCCn1cc(CCC(=O)Nc2ccc(N(C)c3ccccn3)cc2)c2ccccc21 | -1.2 | 26.4* | . | 1.5 | . | 27.1*
Fc1ccc(C2Nc3cccc4cccc(c34)N2)cc1 | 9.0 | 19.4* | 11.8 | 1.0 | -5.1 | 10.1
N#CCCN1CCC(N)=NC1=NC#N | -2.5 | 3.2 | . | 1.0 | . | .
COc1ccccc1NC(=S)NCCN1CCOCC1 | -2.2 | 17.1* | -3.1 | -5.0 | -2.2 | 3.1
Cc1[nH]c2ccccc2c1/C=N/NC(=O)c1cccc(S(=O)(=O)Nc2ccccc2Cl)c1 | 21.3 | 36.9* | 5.5 | -4.7 | 6.6 | 10.5
CC(C)Nc1oc(Cc2cccc3ccccc23)nc1C#N | -8.6 | 0.8 | -11.0 | -1.4 | -1.1 | .
CCOc1ccc(Cl)cc1/C=C1/C(=O)ON=C1C | 5.4 | 17.9* | 1.4 | 0.1 | -1.5 | 0.9
CCOCN(C(=O)Cn1cnc2ccccc21)c1c(C)cccc1CC | 2.7 | 18.3* | -3.5 | -4.8 | -0.7 | -1.7
CCCCCn1cc(CCC(=O)Nc2ccc(Oc3cccnc3)cc2)c2ccccc21 | -15.2 | -1.9 | . | -8.4 | . | .
COC(=O)c1cc(-c2ccc(C)c(C)c2)c(=O)n2c1CCC2 | 3.5 | 0.2 | . | . | . | .
Clc1ccc(N/N=C/c2ccncc2)cc1Cl | 6.6 | 23.8* | -5.9 | 2.6 | -0.6 | 18.9*
CN1C(=O)CC(NNC(=O)c2ccccc2)C1=O (configuration not stated) | -0.7 | -3.3 | 0.8 | -3.8 | 1.2 | .
COc1ccc(Cc2nnc(N)s2)cc1 | 3.1 | 17.2* | -3.3 | -4.8 | -0.1 | -8.0
C1=C(CCNc2ncnc3c2[nH]c2ccccc23)CCCC1 | 25.0 | 23.2* | 5.5 | -0.3 | -0.8 | 22.4*
COCCn1c(C)cc(C(=O)CSc2ccc3ccccc3n2)c1C | 10.0 | 13.8 | -16.4 | -3.5 | -1.3 | .
Nc1[nH]c(C(=O)c2ccccc2)c(-c2ccccc2[N+](=O)[O-])c1C(=O)NCCc1c[nH]c2ccccc12 | 22.8 | 18.5* | . | -4.0 | . | 1.3
CCOC(=O)CN(C(=O)CSc1nnc2c(n1)[nH]c1ccccc12)c1ccccc1 | -9.7 | 23.0* | -3.3 | -9.0 | -1.2 | -37.2
CN(Cc1ccccc1Br)C(=O)CN1C(=O)NC2(CCCCCC2)C1=O | -1.1 | 19.3* | -6.6 | -1.2 | 1.2 | 3.3
Cc1cc(C)cc(C(=O)NC(CC(N)=O)c2ccc(N3CCN(c4ccccc4)CC3)c([N+](=O)[O-])c2)c1 (configuration not stated) | -3.1 | 21.5* | -1.9 | -4.4 | 3.4 | 6.4
O=C(N/N=C/c1cn(Cc2ccccc2)c2ccccc12)c1cc(O)cc(O)c1 | 6.5 | 19.8* | 6.7 | 12.0 | -1.4 | -7.1

Source: PubChem
